Screening data as filed in PubChem.
Mdm2 MdmX PPI: inhibitors of human Mdm2-MdmX association, primary screen, cell-based, luminescence, split luciferase, SaOS-2, uHTS; Protein Mdm4 (Homo sapiens) + E3 ubiquitin-protein ligase Mdm2 (Homo sapiens), …; inhibition, % at 8 µM; SaOS-2 split-luciferase Mdm2/MdmX complementation; 3% of 330,000 active;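 active means inhibition of at least 50% at 8 µM in the primary screen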
Target sequence (O15151 whole entry, looked up): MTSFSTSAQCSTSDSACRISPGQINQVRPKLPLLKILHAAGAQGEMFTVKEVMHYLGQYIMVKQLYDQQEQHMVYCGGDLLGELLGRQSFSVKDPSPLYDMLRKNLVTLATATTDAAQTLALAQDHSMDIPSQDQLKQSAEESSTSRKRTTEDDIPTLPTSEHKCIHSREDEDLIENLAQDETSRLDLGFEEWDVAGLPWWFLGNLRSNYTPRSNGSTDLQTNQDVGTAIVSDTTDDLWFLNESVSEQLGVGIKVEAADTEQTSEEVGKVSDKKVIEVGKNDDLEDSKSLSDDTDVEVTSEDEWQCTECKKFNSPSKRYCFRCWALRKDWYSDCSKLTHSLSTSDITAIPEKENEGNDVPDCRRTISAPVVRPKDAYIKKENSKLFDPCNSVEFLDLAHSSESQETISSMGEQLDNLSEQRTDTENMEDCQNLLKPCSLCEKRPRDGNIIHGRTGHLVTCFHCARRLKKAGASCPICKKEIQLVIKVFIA
Target sequence (Q00987 whole entry, looked up): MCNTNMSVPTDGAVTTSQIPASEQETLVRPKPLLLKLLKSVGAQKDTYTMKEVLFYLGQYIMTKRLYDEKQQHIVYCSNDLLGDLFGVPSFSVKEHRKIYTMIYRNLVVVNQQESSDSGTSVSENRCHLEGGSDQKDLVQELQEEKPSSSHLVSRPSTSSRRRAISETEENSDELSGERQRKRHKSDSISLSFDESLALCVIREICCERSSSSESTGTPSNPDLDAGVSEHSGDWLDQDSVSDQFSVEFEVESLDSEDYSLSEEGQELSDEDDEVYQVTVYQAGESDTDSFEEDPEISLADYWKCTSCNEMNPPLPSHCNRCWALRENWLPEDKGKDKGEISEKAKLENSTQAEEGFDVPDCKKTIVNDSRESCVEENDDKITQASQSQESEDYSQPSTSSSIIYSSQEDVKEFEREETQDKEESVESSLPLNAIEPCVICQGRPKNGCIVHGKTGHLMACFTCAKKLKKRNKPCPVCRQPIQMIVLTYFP
Exocytosis inh: LAMP-1 surface exposure blockers, TALL-104 cells – cell-based, flow cytometry, MLPCN library, primary screen; inhibition, % at 10 µM; TALL-104 LAMP-1 surface exposure; cells stimulated with thapsigargin and PMA; 0.66% of 360,000 active;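 active means inhibition above about 55%, limit read from the data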
CHOP UPR activ: activators of apoptotic CHOP UPR arm, primary screen, cell-based, CHO-CHOP luciferase reporter, luminescence, uHTS | UPR activation; percent of tunicamycin response over DMSO baseline | activation, % at 10 µM | 0.34% of 330,000 active;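 active means at 10 µM dose, activation of 40% or more, normalized to positive control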;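 further: 100% = tunicamycin at 10 µg/mL and 0% = DMSO alone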
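System: CHO CHOP reporter cells. Amount: 500 cells per well. Buffer or medium: F12 medium, 10% FBS. Compound dosing: one dose, 10 µM in 0.5% DMSO. Incubation: 6 h compound exposure at 37 °C after overnight seeding. Technique: Steady-Glo luciferase luminescence. Benchmarks: tunicamycin and DMSO controls.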
ABHD5-PLIN5 inh: ABHD5-PLIN5 interaction inhibitors, primary screen, cell lysate, split luciferase complementation, luminescence | Perilipin-5 (Homo sapiens) + 1-acylglycerol-3-phosphate O-acyltransferase ABHD5 (Homo … | Split G. princeps luciferase complementation, 4 h | inhibition, % at 4 µM | 0.78% of 360,000 active;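 active means inhibition above the mean inhibition across every tested compound plus 3 SD, cut at about 22% in these data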;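 further: 0% = DMSO only wells and the 100% control is not disclosed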
UPR XBP1 act: activators of adaptive XBP1 UPR arm, primary screen, cell-based, CHO-XBP1 luciferase reporter, luminescence, uHTS; AID 463104, 2010; IRE1-XBP1 UPR activation; percent of tunicamycin response, DMSO as zero; activation, % at 20 µM; 0.33% of 330,000 active;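 active means versus positive control, 20 µM dose yields 30% or more activation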;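 further: 100% = tunicamycin at 10 µg/mL and 0% = DMSO only wells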
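Assay system: CHO-XBP1 luciferase reporter cells; Schedule: 6 h treatment, 37 °C; Detection: glow luminescence from Steady-Glo reagent; Benchmarks: high control tunicamycin 10 µg/mL final, low control DMSO vehicle only.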
* = called active by the depositor; . = no result given. Compounds with a hit are over-represented: about 4% of the library has one in this group of screens.

SMILES	Mdm2 MdmX PPI	Exocytosis inh	CHOP UPR activ	ABHD5-PLIN5 inh	UPR XBP1 act
Cc1cc(C)nc(N(C#N)CCOc2ccc(Cl)cc2)n1	-5	77*	0	3	2
CN1CCN(C(=O)CCN2C(=O)/C(=C\c3ccc(Cl)cc3)SC2=S)CC1	28	15	2	-3	-8
COCCn1c(=S)[nH]c2cc(C(=O)N3CCN(c4cccc(Cl)c4)CC3)ccc2c1=O	20	1	-1	0	1
N#C/C(=C/c1ccc(N2CCCCCC2)o1)c1cccc(F)c1	50	25	13	59*	3
Cc1cc(C)c(S(=O)(=O)NCC23C=CC(O2)C2C(=O)N(c4ccccc4)C(=O)C23)c(C)c1 (centres undefined)	21	77*	2	11	1
CCOC(=O)COc1ccccc1/C=C\[N+](=O)[O-]	.	43	.	62*	.
CN1CCN(S(=O)(=O)c2ccc(N3CCN(c4ccc(O)cc4)CC3)c([N+](=O)[O-])c2)CC1	11	-2	-2	10	-3
O=S(=O)(NNc1nccc(C(F)(F)F)n1)c1cccc(Cl)c1Cl	5	83*	3	-25	-1
CCOC(=O)C(CC)(CCC(=O)O)c1csc(N)n1 (centres undefined)	10	-1	0	1	0
Nc1nc(=S)n(-c2ccccc2)[nH]1	-25	0	-1	.	-1
COc1cc(/C=C/c2nc(-c3ccccc3O)n[nH]2)cc(OC)c1OC	31	98*	4	4	6
COc1ccc(C(=O)Oc2cccnc2)cc1	5	-14	3	0	3
CCc1ccc2c(F)cccc2n1	.	-1	.	-3	.
CC(=O)Nc1ccc(OCc2cccc([N+](=O)[O-])c2)cc1	3	-5	6	0	0
Cc1ccccc1/C=N/Nc1ccnc2cc(Cl)ccc12	.	76*	.	-7	.
COC(=O)CN1C(=O)S/C(=C/c2ccc(N3CCCCC3)o2)C1=O	-22	1	3	27*	2
CCn1nc(C)c(Br)c1C(=O)Sc1ccccc1Cl	12	69*	23	13	-4
Cc1ccc(N(Cc2ccccc2)C(=O)c2cc(S(=O)(=O)N3CCOCC3)ccc2N2CCCC2)cc1	-2	-4	0	-13	-1
COc1ccccc1Cc1c(-c2ccco2)nc2cc(C)c(Br)c(C)n12	.	23	.	58*	.
Cc1cc(C)n(-c2ccnc3cc(Cl)ccc23)n1	-18	5	2	7	0
CCOc1cccc2c1OC(c1cc(OC)c(OC)c(OC)c1)N1N=C(c3ccc(C)o3)CC21 (centres undefined)	3	2	5	25*	4
Cc1ccc(C)c(Cn2nnc3c(=O)[nH]c(C4CCCN(S(=O)(=O)Cc5ccccc5)C4)nc32)c1 (centres undefined)	8	52	1	-6	103*
O=c1n(S(=O)(=O)c2cccc3cccnc23)c2ccccc2n1S(=O)(=O)c1cccc2cccnc12	26	68*	-1	1	-2
Cc1cc(=O)n2[nH]c(=O)c(N=Nc3ccccc3)c2[nH]1	-2	-3	1	3	-2
N#C/C(=C\c1ccc(O)c(O)c1)C(=O)N1CCc2ccccc21	-3	3	175*	8	11
SMILES	Mdm2 MdmX PPI	Exocytosis inh	CHOP UPR activ	ABHD5-PLIN5 inh	UPR XBP1 act
CCOc1ccc(CCNC(=O)C2CC(=O)N(Cc3ccc(OC)cc3)C2)cc1OCC (centres undefined)	15	-6	-1	2	-6
COc1ccc(C)c2sc(N(CCCN(C)C)C(=O)c3ccc(S(=O)(=O)N4CCc5ccccc5C4)cc3)nc12	.	42	.	17	.
Clc1cccc(Cc2c(-c3ccco3)nc3ccc(Br)cn23)c1	.	51	.	49*	.
CCCCCCSc1cc(-c2nc3cc(C)ccn3c2NCCCC)ccc1OC	16	12	1	-13	-2
CC(=O)Nc1ccc(C=CC=Cc2cccc([N+](=O)[O-])c2)cc1	.	-4	.	22*	.
COc1cc(/C=C2\CC/C(=C\c3cc(OC)c(OC)c(OC)c3)C2=O)cc(OC)c1OC	32	0	0	3	-2
CN(C)c1ccc(/C=N/OC(=O)Nc2ccccc2)cc1	-150	2	16	0	-5
COc1ccc(NC(=O)c2ccc3ncsc3c2)c2ccccc12	23	-2	2	-6	-5
COCC(C)NC(=O)CCS(=O)(=O)c1nc(-c2ccc(OC)cc2)cc(C(F)(F)F)n1 (centres undefined)	43	78*	1	14	-9
Cc1cccc(-n2nnnc2SCC(=O)N(CC(C)C)c2c(N)n(CC(C)C)c(=O)[nH]c2=O)c1	8	0	2	-4	1
CCOC(=O)C1=C(C)c2ccccc2N(C(=O)OC)C1(C)C(=O)OCC (centres undefined)	10	1	1	30*	4
O=C(CN1C(=O)S/C(=C\C=C\c2ccccc2)C1=O)NC1CCS(=O)(=O)C1 (centres undefined)	-9	7	3	16	-2
S=C(Nc1ccc2nsnc2c1)N1CCCCCC1	-70	77*	4	-19	1
COc1ccc(N(CC(=O)N2CCc3ccccc3C2)S(=O)(=O)c2c(C)nn(C)c2C)cc1	9	10	0	7	-4
Cc1cc(C)c(NC(=O)Cn2c(=O)n(Cc3ccco3)c(=O)c3ccccc32)c(C)c1	2	4	-6	43*	0
CCOC(=O)c1cnn(-c2nc(-c3ccc(C)cc3)cs2)c1C(F)(F)F	.	4	.	1	.
CCN(CC)CCOC(=O)c1ccc(N/C=C(/C#N)c2nc(-c3ccc(OC)c(OC)c3)cs2)cc1	13	64*	3	11	4
CC1CCc2nc3ccccc3c(C(=O)OCC(=O)NC3CCS(=O)(=O)C3)c2C1 (centres undefined)	28	-4	1	-5	-1
CC1=C(C#N)C(c2ccoc2)C(C(=O)OCc2ccccc2)=C(N)S1 (centres undefined)	-7	-1	-1	-2	4
c1ccc2sc(N3CCOCC3)nc2c1	-19	-3	1	2	-1
Cc1cccc(N(CC(=O)NC2CCCC2)C(=O)c2cc3cc4cccc(C)c4nc3s2)c1C	3	0	2	-4	-4
CC(=O)Nc1cc(C)nn1-c1nc(C)cc(C)n1	-44	-1	4	0	-3
O=C1c2ccccc2NC(c2cccc([N+](=O)[O-])c2)N1CCc1ccccc1 (centres undefined)	-35	76*	2	-4	-5
Cc1ccc(SCc2c(C(=O)N/N=C/c3ccccc3)nnn2-c2nonc2N)cc1	18	85*	1	-4	-1
